# Source: ChEMBL document CHEMBL3994613, “Diaryltriazenes as antibacterial agents against methicillin resistant Staphylococcus aureus (MRSA) and Mycobacterium smegmatis” (Eur J Med Chem, 2017)
# What was measured:
# Staphylococcus aureus [1] = assay: Antibacterial activity against methicillin-resistant Staphylococcus aureus USA300 after 18 to 20 hrs by microdilution method; format: functional
# Outline: (§1)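 EUCAST broth microdilution in LB broth. Inoculum prepared by direct colony suspension from 20–24 h LB agar (E. coli DH10β) or 5% sheep blood BHI agar (MRSA USA300) growth. Final inoculum 2×10^4 CFU/mL, 18–20 h aerobic at 37 °C, growth read on a plate reader, at least duplicate.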
# Escherichia coli [2] = assay: Antibacterial activity against Escherichia coli DH10beta harboring pHuLUC3 after 18 to 20 hrs by microdilution method; format: functional; outline: as §1
# Escherichia coli [3] = assay: Bactericidal activity against Escherichia coli DH10beta harboring pHuLUC3 after 18 to 20 hrs by microdilution method; format: functional; outline: as §1
# [4] = tested on: Mycolicibacterium smegmatis; assay: Antimycobacterial activity against Mycobacterium smegmatis MC2 155 after 94 to 98 hrs by microdilution method; format: functional; conditions: str. MC2 155
# Outline: (§2)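 Microdilution in TSB broth. Inoculum from colonies grown 96 h on TSA, final 1×10^5 CFU/mL, aerobic 94–98 h at 37 °C, growth read on a plate reader, at least duplicate.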
# Staphylococcus aureus [5] = assay: Bactericidal activity against methicillin-resistant Staphylococcus aureus USA300 after 18 to 20 hrs by microdilution method; format: functional; outline: as §1
# [6] = tested on: Mycolicibacterium smegmatis; assay: Bactericidal activity against Mycobacterium smegmatis MC2 155 after 96 hrs by microdilution method; format: functional; conditions: str. MC2 155, 96 h; outline: as §2
# Saccharomyces cerevisiae = assay: Antibacterial activity against Saccharomyces cerevisiae after 18 to 20 hrs by microdilution method
# Outline: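 Microdilution in YEP broth against wild-type yeast grown on YEP agar. Final inoculum 1×10^5 CFU/mL. Read after 18–20 h aerobic incubation at 30 °C on plate reader, at least one duplicate.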
# Staphylococcus aureus [7] = assay: Antibacterial activity against methicillin-resistant Staphylococcus aureus USA300 by broth microdilution method
Compound,MIC (Staphylococcus aureus [1]),MIC (Escherichia coli [2]),MBC (Escherichia coli [3]),MIC [4],MBC (Staphylococcus aureus [5]),MBC [6],MIC (Saccharomyces cerevisiae),MIC (Staphylococcus aureus [7])
COC(=O)N(/N=N/c1ccc([N+](=O)[O-])cc1Cl)c1ccc([N+](=O)[O-])cc1Cl,32 µg/mL,64 µg/mL,128 µg/mL,128 µg/mL,32 µg/mL,> 128 µg/mL,> 128 µg/mL,
O=C(c1ccccc1C(F)(F)F)N(/N=N/c1ccc([N+](=O)[O-])cc1C(F)(F)F)c1ccc([N+](=O)[O-])cc1C(F)(F)F,> 128 µg/mL,128 µg/mL,128 µg/mL,> 128 µg/mL,,,> 128 µg/mL,
Clc1ccc(Cl)c(/N=N/Nc2cc(Cl)ccc2Cl)c1,> 128 µg/mL,> 128 µg/mL,,> 128 µg/mL,,,> 128 µg/mL,
CC(=O)N(/N=N/c1ccc([N+](=O)[O-])cc1)c1ccc([N+](=O)[O-])cc1,> 128 µg/mL,64 µg/mL,128 µg/mL,> 128 µg/mL,,,> 128 µg/mL,
CC(=O)N(/N=N/c1ccc([N+](=O)[O-])cc1Cl)c1ccc([N+](=O)[O-])cc1Cl,4 µg/mL,64 µg/mL,> 128 µg/mL,16 µg/mL,4 µg/mL,> 128 µg/mL,> 128 µg/mL,
O=C(c1ccccc1)N(/N=N/c1ccc([N+](=O)[O-])cc1Cl)c1ccc([N+](=O)[O-])cc1Cl,32 µg/mL,32 µg/mL,32 µg/mL,128 µg/mL,32 µg/mL,> 128 µg/mL,> 128 µg/mL,
O=C(c1ccccc1F)N(/N=N/c1ccc([N+](=O)[O-])cc1Br)c1ccc([N+](=O)[O-])cc1Br,> 128 µg/mL,128 µg/mL,128 µg/mL,> 128 µg/mL,,,> 128 µg/mL,
O=C(c1ccccc1C(F)(F)F)N(/N=N/c1ccc([N+](=O)[O-])cc1Br)c1ccc([N+](=O)[O-])cc1Br,> 128 µg/mL,64 µg/mL,64 µg/mL,> 128 µg/mL,,,> 128 µg/mL,
O=C(c1cccc(C(F)(F)F)c1)N(/N=N/c1ccc([N+](=O)[O-])cc1Br)c1ccc([N+](=O)[O-])cc1Br,8 µg/mL,32 µg/mL,64 µg/mL,128 µg/mL,8 µg/mL,> 128 µg/mL,> 128 µg/mL,
O=C(c1ccc(F)cc1)N(/N=N/c1ccc([N+](=O)[O-])cc1Br)c1ccc([N+](=O)[O-])cc1Br,> 128 µg/mL,64 µg/mL,64 µg/mL,> 128 µg/mL,,,> 128 µg/mL,
CC(=O)OCC(=O)N(/N=N/c1ccc([N+](=O)[O-])cc1Br)c1ccc([N+](=O)[O-])cc1Br,8 µg/mL,64 µg/mL,64 µg/mL,> 128 µg/mL,16 µg/mL,,> 128 µg/mL,
O=C(c1ccccc1F)N(/N=N/c1ccc([N+](=O)[O-])cc1Cl)c1ccc([N+](=O)[O-])cc1Cl,> 128 µg/mL,64 µg/mL,128 µg/mL,> 128 µg/mL,,,> 128 µg/mL,
O=C(c1ccccc1C(F)(F)F)N(/N=N/c1ccc([N+](=O)[O-])cc1Cl)c1ccc([N+](=O)[O-])cc1Cl,> 128 µg/mL,64 µg/mL,128 µg/mL,> 128 µg/mL,,,> 128 µg/mL,
O=C(c1cccc(C(F)(F)F)c1)N(/N=N/c1ccc([N+](=O)[O-])cc1Cl)c1ccc([N+](=O)[O-])cc1Cl,8 µg/mL,32 µg/mL,64 µg/mL,32 µg/mL,8 µg/mL,> 128 µg/mL,> 128 µg/mL,
O=C(c1ccc(C(F)(F)F)cc1)N(/N=N/c1ccc([N+](=O)[O-])cc1Cl)c1ccc([N+](=O)[O-])cc1Cl,8 µg/mL,64 µg/mL,128 µg/mL,16 µg/mL,8 µg/mL,> 128 µg/mL,> 128 µg/mL,
O=C(c1cccc(F)c1)N(/N=N/c1ccc([N+](=O)[O-])cc1Cl)c1ccc([N+](=O)[O-])cc1Cl,16 µg/mL,64 µg/mL,64 µg/mL,> 128 µg/mL,16 µg/mL,,> 128 µg/mL,
Fc1ccc(/N=N/Nc2ccc(F)cc2C(F)(F)F)c(C(F)(F)F)c1,> 128 µg/mL,> 128 µg/mL,,> 128 µg/mL,,,> 128 µg/mL,
O=C(c1cccnc1)N(/N=N/c1ccc([N+](=O)[O-])cc1Cl)c1ccc([N+](=O)[O-])cc1Cl,32 µg/mL,32 µg/mL,32 µg/mL,64 µg/mL,32 µg/mL,128 µg/mL,> 128 µg/mL,
O=C(c1ccncc1)N(/N=N/c1ccc([N+](=O)[O-])cc1)c1ccc([N+](=O)[O-])cc1,128 µg/mL,16 µg/mL,32 µg/mL,> 128 µg/mL,128 µg/mL,,> 128 µg/mL,
O=C(CCl)N(/N=N/c1ccc([N+](=O)[O-])cc1Br)c1ccc([N+](=O)[O-])cc1Br,> 128 µg/mL,64 µg/mL,128 µg/mL,> 128 µg/mL,,,> 128 µg/mL,

Compound,MIC (Staphylococcus aureus [1]),MIC (Escherichia coli [2]),MBC (Escherichia coli [3]),MIC [4],MBC (Staphylococcus aureus [5]),MBC [6],MIC (Saccharomyces cerevisiae),MIC (Staphylococcus aureus [7])
O=C(c1ccncc1)N(/N=N/c1ccc([N+](=O)[O-])c(C(F)(F)F)c1)c1ccc([N+](=O)[O-])c(C(F)(F)F)c1,2 µg/mL,32 µg/mL,32 µg/mL,64 µg/mL,2 µg/mL,> 128 µg/mL,> 128 µg/mL,
O=C(c1cccnc1)N(/N=N/c1ccc([N+](=O)[O-])cc1Br)c1ccc([N+](=O)[O-])cc1Br,32 µg/mL,16 µg/mL,32 µg/mL,64 µg/mL,32 µg/mL,128 µg/mL,> 128 µg/mL,
O=C(CCl)N(/N=N/c1ccc(C(F)(F)F)cc1C(F)(F)F)c1ccc(C(F)(F)F)cc1C(F)(F)F,> 128 µg/mL,,,,> 128 µg/mL,,> 128 µg/mL,
O=C(c1cccnc1)N(/N=N/c1ccc([N+](=O)[O-])cc1F)c1ccc([N+](=O)[O-])cc1F,64 µg/mL,128 µg/mL,> 128 µg/mL,> 128 µg/mL,64 µg/mL,,> 128 µg/mL,
FC(F)(F)c1ccc(/N=N/Nc2ccc(C(F)(F)F)cc2C(F)(F)F)c(C(F)(F)F)c1,> 128 µg/mL,,,,,,> 128 µg/mL,
O=C(c1ccncc1)N(/N=N/c1ccc([N+](=O)[O-])cc1Cl)c1ccc([N+](=O)[O-])cc1Cl,16 µg/mL,16 µg/mL,16 µg/mL,128 µg/mL,16 µg/mL,> 128 µg/mL,> 128 µg/mL,
O=C(c1ccncc1)N(/N=N/c1ccc([N+](=O)[O-])cc1Br)c1ccc([N+](=O)[O-])cc1Br,32 µg/mL,32 µg/mL,32 µg/mL,128 µg/mL,32 µg/mL,> 128 µg/mL,> 128 µg/mL,
O=C(CCl)N(/N=N/c1ccc(Cl)cc1C(F)(F)F)c1ccc(Cl)cc1C(F)(F)F,> 128 µg/mL,,,,> 128 µg/mL,,> 128 µg/mL,
O=C(c1cccnc1)N(/N=N/c1ccc([N+](=O)[O-])c(C(F)(F)F)c1)c1ccc([N+](=O)[O-])c(C(F)(F)F)c1,4 µg/mL,32 µg/mL,64 µg/mL,64 µg/mL,4 µg/mL,> 128 µg/mL,> 128 µg/mL,
Ic1ccccc1/N=N/Nc1ccccc1I,> 128 µg/mL,> 128 µg/mL,,> 128 µg/mL,,,> 128 µg/mL,
O=C(c1cccnc1)N(/N=N/c1ccc([N+](=O)[O-])cc1)c1ccc([N+](=O)[O-])cc1,64 µg/mL,8 µg/mL,16 µg/mL,> 128 µg/mL,128 µg/mL,,> 128 µg/mL,
O=C(c1ccncc1)N(/N=N/c1ccc([N+](=O)[O-])cc1F)c1ccc([N+](=O)[O-])cc1F,32 µg/mL,> 128 µg/mL,,> 128 µg/mL,32 µg/mL,,> 128 µg/mL,
O=C(N[C@H](CO)[C@H](O)c1ccc([N+](=O)[O-])cc1)C(Cl)Cl [CHLORAMPHENICOL],,,,,,,,4 to 32 µg/mL
O=C(O)c1cn(C2CC2)c2cc(N3CCNCC3)c(F)cc2c1=O [CIPROFLOXACIN],,,,,,,,0.125 to 64 µg/mL
CCC[C@@H]1C[C@@H](C(=O)N[C@@H]([C@H]2O[C@H](SC)[C@H](O)[C@@H](O)[C@H]2O)[C@H](C)Cl)N(C)C1 [CLINDAMYCIN],,,,,,,,0.125 to 64 µg/mL
CC[C@H]1OC(=O)[C@H](C)[C@@H](O[C@H]2C[C@@](C)(OC)[C@@H](O)[C@H](C)O2)[C@H](C)[C@@H](O[C@@H]2O[C@H](C)C[C@H](N(C)C)[C@H]2O)[C@](C)(O)C[C@@H](C)C(=O)[C@H](C)[C@@H](O)[C@]1(C)O [ERYTHROMYCIN],,,,,,,,8 to 64 µg/mL
COc1c(N2CCNC(C)C2)c(F)cc2c(=O)c(C(=O)O)cn(C3CC3)c12 (stereo unspecified) [GATIFLOXACIN],,,,,,,,0.5 to 4 µg/mL
NC[C@H]1O[C@H](O[C@H]2[C@H](O)[C@@H](O[C@H]3O[C@H](CO)[C@@H](O)[C@H](N)[C@H]3O)[C@H](N)C[C@@H]2N)[C@H](O)[C@@H](O)[C@@H]1O [KANAMYCIN],,,,,,,,> 64 µg/mL
C[C@H]1COc2c(N3CCN(C)CC3)c(F)cc3c(=O)c(C(=O)O)cn1c23.C[C@H]1COc2c(N3CCN(C)CC3)c(F)cc3c(=O)c(C(=O)O)cn1c23.O [LEVOFLOXACIN],,,,,,,,0.25 to 32 µg/mL
